Measurements taken from ChEMBL document CHEMBL1127469, “Decapeptide agonists of human C5a: the relationship between conformation and spasmogenic and platelet aggregatory activities” (J Med Chem, 1994).
Bridge positions count the residues as written; N and C are the ends. Peptide text beside a SMILES is read from it.

Assays:
Cavia porcellus [1] = organism: Cavia porcellus; assay: Platelet aggregation in guinea pig; assay type: functional
Summary of the method: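 Platelet-rich plasma from arterial blood of anesthetized male Hartley guinea pigs, diluted to 3 × 10^8 platelets/mL in 0.39% sodium citrate. Peptides are serially diluted 1.5-fold and shaken with plasma and a 3 mm glass bead at 100 rpm, 5 min, 37 °C. Aggregation is scored visually at 40×. The threshold is the greatest dilution giving visible aggregation. At least three independent duplicate runs; C5a and C3a serve as standards.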

Cavia porcellus [2] = organism: Cavia porcellus; assay: Effective dose required for smooth muscle contraction in guinea pig ileum; assay type: functional; settings: Muscle tissue
Summary of the method: (§1)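 Isometric contraction of tissue strips in 2 mL organ baths of Krebs-Ringers solution, 37 °C, pH 7.4, gassed with 95% O2/5% CO2, equilibrated 1 h. Tachyphylaxis prevents cumulative curves, so each strip gets one peptide concentration, then histamine 10 μM. Response is taken as % of the histamine maximum. EC50 comes from probit analysis, reported as pD2 (-log EC50, M), mean ± SE.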

Cavia porcellus [3] = organism: Cavia porcellus; assay: Effective dose required for smooth muscle contraction in Guinea pig lung parenchyma; assay type: functional; summary of the method: as §1
[4] = target: T1, C5a anaphylatoxin chemotactic receptor 1 (Homo sapiens) (UniProt P21730); assay: Pharmacological activity against C5a receptor in human fetal artery; summary of the method: as §1
T1 sequence (whole entry): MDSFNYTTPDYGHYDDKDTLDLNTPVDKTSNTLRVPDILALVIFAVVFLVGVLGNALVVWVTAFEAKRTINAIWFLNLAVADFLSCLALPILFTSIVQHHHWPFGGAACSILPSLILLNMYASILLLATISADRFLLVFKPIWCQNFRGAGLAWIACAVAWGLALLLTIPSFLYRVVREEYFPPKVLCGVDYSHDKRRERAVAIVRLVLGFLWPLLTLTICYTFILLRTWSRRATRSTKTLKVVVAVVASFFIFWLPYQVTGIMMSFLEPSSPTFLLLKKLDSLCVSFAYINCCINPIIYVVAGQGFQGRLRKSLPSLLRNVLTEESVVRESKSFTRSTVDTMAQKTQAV

[5] = target: T2, C5a anaphylatoxin chemotactic receptor 1 (Cavia porcellus) (UniProt O70129); assay: Pharmacological activity against C5a receptor in guinea pig ileum; assay type: tissue-based; summary of the method: as §1
T2 sequence (whole entry): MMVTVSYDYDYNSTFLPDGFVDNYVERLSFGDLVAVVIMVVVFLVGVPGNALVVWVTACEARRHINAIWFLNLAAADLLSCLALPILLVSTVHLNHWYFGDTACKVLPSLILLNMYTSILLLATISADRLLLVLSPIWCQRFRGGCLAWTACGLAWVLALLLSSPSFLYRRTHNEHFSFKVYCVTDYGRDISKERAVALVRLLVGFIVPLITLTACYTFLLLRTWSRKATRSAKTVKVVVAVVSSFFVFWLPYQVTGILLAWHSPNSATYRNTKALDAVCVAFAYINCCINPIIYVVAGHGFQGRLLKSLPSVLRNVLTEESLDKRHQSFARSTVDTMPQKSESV

Homo sapiens = organism: Homo sapiens; assay: Effective dose required for smooth muscle contraction in human fetal artery; assay type: functional; settings: Muscle tissue; summary of the method: as §1
[6] = test system: C5a anaphylatoxin chemotactic receptor 1 (Cavia porcellus); assay: Tested for pharmacological activity against C5a receptor in Guinea pig lung parenchyma

| EC50 (Cavia porcellus [2]) | EC50 (Cavia porcellus [3]) | EC50 (Homo sapiens) | Molecule | Platelet aggregation (Cavia porcellus [1]) | pD2 [4] | pD2 [5] | pD2 [6] |
| --- | --- | --- | --- | --- | --- | --- | --- |
| 18.1 µM | 22.1 µM | 6.6 µM | H-YSFKGLLLGR-OH | 21 µM | 5.21 | 4.74 |  |
|  |  | 0.59 µM | H-YSFKGMPLGR-OH | 6.3 µM | 6.23 |  |  |
|  |  | 26.6 µM | CC(C)C[C@H](NC(=O)[C@@H]1CCCN1C(=O)[C@H](CS)NC(=O)[C@H](CC(=O)O)NC(=O)[C@H](CCCCN)NC(=O)[C@H](Cc1ccccc1)NC(=O)[C@H](CO)NC(=O)[C@@H](N)Cc1ccc(O)cc1)C(=O)N[C@@H](CS)C(=O)N[C@@H](CCCN=C(N)N)C(=O)O (H-YSFKDCPLCR-OH) | 4.1 µM | 4.67 |  |  |
|  |  | > 1000 µM | CSCC[C@H](NC(=O)[C@H](CC(=O)O)NC(=O)[C@H](CCCCN)NC(=O)[C@H](Cc1ccccc1)NC(=O)[C@H](CO)NC(=O)[C@@H](N)Cc1ccc(O)cc1)C(=O)N[C@@H](CCC(N)=O)C(=O)N[C@@H](CC(C)C)C(=O)N1CCC[C@H]1C(=O)N[C@@H](CCCN=C(N)N)C(=O)O | 225 µM | < 3 |  |  |
|  |  | 40 µM | CSCC[C@H](NC(=O)CNC(=O)[C@H](CCCCN)NC(=O)[C@H](Cc1ccccc1)NC(=O)[C@H](CO)NC(=O)[C@@H](N)Cc1ccc(O)cc1)C(=O)N[C@@H](CC(C)C)C(=O)N[C@@H](CC(C)C)C(=O)NCC(=O)N[C@H](CCCN=C(N)N)C(=O)O |  | 4.43 |  |  |
| 11.5 µM | 8.1 µM | 1.13 µM | CSCC[C@H](NC(=O)[C@H](CC(=O)O)NC(=O)[C@H](CCCCN)NC(=O)[C@H](Cc1ccccc1)NC(=O)[C@H](CO)NC(=O)[C@@H](N)Cc1ccc(O)cc1)C(=O)N1CCC[C@H]1C(=O)N[C@@H](CC(C)C)C(=O)NCC(=O)N[C@@H](CCCN=C(N)N)C(=O)O | 6.3 µM | 6.18 | 5.14 |  |
|  |  | 25.1 µM | H-YSFKDMPPGR-OH | 80 µM | 4.68 |  |  |
| 26.8 µM | 15.1 µM | 4.9 µM | CSCC[C@H](NC(=O)CNC(=O)[C@H](CCCCN)NC(=O)[C@H](Cc1ccccc1)NC(=O)[C@H](CO)NC(=O)[C@@H](N)Cc1ccc(O)cc1)C(=O)N[C@@H](CC(C)C)C(=O)N[C@@H](CC(C)C)C(=O)NCC(=O)N[C@@H](CCCN=C(N)N)C(=O)O | 10.5 µM | 5.34 | 4.61 | 5 |
|  |  | 162 µM | CC(C)C[C@@H]1NC(=O)[C@@H]2CCCN2C(=O)[C@@H](NC(=O)[C@H](CC(=O)O)NC(=O)[C@H](CCCCN)NC(=O)[C@H](Cc2ccccc2)NC(=O)[C@H](CO)NC(=O)[C@@H](N)Cc2ccc(O)cc2)CSSC[C@@H](C(=O)N[C@@H](CCCN=C(N)N)C(=O)O)NC1=O (H-YSFKDCPLCR-OH; disulfide 6-9) | >410 µM | < 4 |  |  |
| 344 µM |  | 48 µM | H-YSFKDMQPGR-OH | 500 µM | 4.4 | 3.64 |  |
|  |  |  | H-ISFKDMQLGR-OH | 86.3 µM |  |  |  |
|  |  |  | C[C@H](NC(=O)[C@@H]1CCCN1C(=O)[C@H](CCS)NC(=O)[C@H](CC(=O)O)NC(=O)[C@H](CCCCN)NC(=O)[C@H](Cc1ccccc1)NC(=O)[C@H](CO)NC(=O)[C@@H](N)Cc1ccc(O)cc1)C(=O)N[C@H](C)C(=O)N[C@@H](CCCN=C(N)N)C(=O)O |  | 4.86 |  |  |
|  |  | 2.04 µM | H-YSFKDCPLGR-OH | 2.3 µM | 5.79 |  |  |
| 37.5 µM | 28.4 µM | 11.2 µM | H-YSFKDMQLGR-OH | 22.9 µM | 5.05 | 4.51 |  |
| 26.6 µM |  | 1.74 µM | CC(C)C[C@H](NC(=O)[C@@H]1CCCN1C(=O)[C@H](C)NC(=O)[C@H](CC(=O)O)NC(=O)[C@H](CCCCN)NC(=O)[C@H](Cc1ccccc1)NC(=O)[C@H](CO)NC(=O)[C@@H](N)Cc1ccc(O)cc1)C(=O)NCC(=O)N[C@@H](CCCN=C(N)N)C(=O)O | 7.4 µM | 6.11 | 4.79 |  |
|  |  | > 1000 µM | CSCC[C@H](NC(=O)[C@H](CC(=O)O)NC(=O)[C@H](CCCCN)NC(=O)[C@H](Cc1ccccc1)NC(=O)[C@H](CO)NC(=O)[C@@H](N)Cc1ccc(O)cc1)C(=O)N1CCC[C@H]1C(=O)N[C@@H](C)C(=O)NCC(=O)N[C@@H](CCCN=C(N)N)C(=O)O | 101 µM | < 3 |  |  |
|  |  | 12.2 µM | CSCC[C@H](NC(=O)[C@H](CC(=O)O)NC(=O)[C@H](CCCCN)NC(=O)[C@H](Cc1ccccc1)NC(=O)[C@H](CO)NC(=O)[C@@H](N)Cc1ccc(O)cc1)C(=O)N[C@@H](CCC(N)=O)C(=O)N[C@@H](CC(C)C)C(=O)N[C@H](C)C(=O)N[C@@H](CCCN=C(N)N)C(=O)O | 20 µM | 5.42 |  |  |
|  |  | 122 µM | CSCC[C@H](NC(=O)[C@H](CC(=O)O)NC(=O)[C@H](CCCCN)NC(=O)[C@H](Cc1ccccc1)NC(=O)[C@H](CO)NC(=O)[C@@H](N)Cc1ccc(O)cc1)C(=O)N[C@@H](CCC(N)=O)C(=O)N[C@@H](CC(C)C)C(=O)N[C@@H](C)C(=O)N[C@@H](CCCN=C(N)N)C(=O)O | 34 µM | 4.04 |  |  |
